Smad3 FoxH1 inh = inhibitors of human Smad3 transcription factor binding. TR-FRET Smad3/Dy647-FoxH1 peptide binding, europium anti-His. inhibition, % at 25 µM. actives 0.29% (n = 88,000);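 active = compounds that reduce the energy-transfer binding signal between the protein and its labelled peptide by more than half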
Rev-RRE block = disrupts HIV-1 Rev binding to RRE RNA | inhibition, % at 8 µM | actives 0.79% (n = 97,000) | P05866 | AID 704 | Rev peptide-RRE RNA binding, FRET;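 active = inhibition above the screen-wide mean plus 3 SD, cut at about 35% in these data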
Target sequence (P05866 whole entry, looked up): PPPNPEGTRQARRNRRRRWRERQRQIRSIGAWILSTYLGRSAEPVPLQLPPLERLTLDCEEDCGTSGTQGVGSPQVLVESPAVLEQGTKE
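Test system – labelled RRE RNA duplex and labelled Rev peptide · Reagent – labelled Rev peptide · Doses – one concentration, 8 µM nominal · Incubation – 5 + 15 min at 25 °C · Signal – FRET fluorescence readout · Read-out basis – % inhibition of FRET ratio versus controls · Control set – DMSO wells as 0% and neomycin B wells as 100% inhibition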
sEH activator = soluble epoxide hydrolase (human) activation; AID 717; actives 0.04% (n = 91,000); P34913; activation, % at 2 µM; purified human sEH enzymatic activity, activator screen; in the data active = activation above about 37%
Target sequence (P34913 whole entry, looked up): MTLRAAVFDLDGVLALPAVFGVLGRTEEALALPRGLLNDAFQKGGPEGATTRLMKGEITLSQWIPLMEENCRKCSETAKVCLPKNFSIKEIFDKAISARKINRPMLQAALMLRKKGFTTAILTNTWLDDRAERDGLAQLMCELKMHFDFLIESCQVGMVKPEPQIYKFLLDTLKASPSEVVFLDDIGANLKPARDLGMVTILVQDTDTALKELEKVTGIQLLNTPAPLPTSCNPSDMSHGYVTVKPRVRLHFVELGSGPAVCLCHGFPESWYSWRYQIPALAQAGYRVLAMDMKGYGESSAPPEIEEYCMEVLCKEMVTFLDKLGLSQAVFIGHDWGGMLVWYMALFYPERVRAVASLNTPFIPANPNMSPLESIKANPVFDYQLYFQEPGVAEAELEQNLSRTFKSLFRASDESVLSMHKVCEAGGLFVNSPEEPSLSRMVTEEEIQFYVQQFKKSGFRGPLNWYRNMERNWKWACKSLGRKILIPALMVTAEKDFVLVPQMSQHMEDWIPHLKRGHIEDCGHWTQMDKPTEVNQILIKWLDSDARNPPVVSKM
sEH inh = soluble epoxide hydrolase (human) inhibition | recombinant human sEH enzymatic activity assay | inhibition, % at 2 µM | actives 0.34% (n = 91,000) | AID 707; in the data active = inhibition above about 80%
Mac1 fbg enh = CD11b/CD18-fibrinogen binding enhancement; activation, % at 10 µM; K562 CD11b/CD18 adhesion to fibrinogen, ATPlite luminescence; actives 0.07% (n = 93,000); P05107+P11215;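 active = 10 µM primary screen giving 50% or more activity, confirmed by 40% or more on retest at that dose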
CD11b adhes inh = blocks human CD11b/CD18 adhesion to fibrinogen; P05107+P11215; K562 CD11b/CD18 adhesion to fibrinogen, ATPlite luminescence; Mn2+ added to activate the integrin; inhibition, % at 10 µM; actives 0.54% (n = 93,000); AID 1497;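 active = primary inhibition of 50% or more at 10 µM, then 40% or more on retest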
A number is an active result; i = inactive; nt = no result given; [ ] = remark or other dose. Hits are enriched below; roughly 1.6% of the tested compounds scored in any of these assays.

SMILES	Smad3 FoxH1 inh	Rev-RRE block	sEH activator	sEH inh	Mac1 fbg enh	CD11b adhes inh
Cc1ccc2[nH]c3c(N4CCc5ccccc5C4)ncnc3c2c1	i	i	nt	nt	nt	nt
CCOC(=O)c1c(NC(=S)Nc2ccccc2)sc2c1CCN(CCc1ccccc1)C2	nt	124[fluorescence artefact?]	i	i	i	i
CN1CC=C2C(C#N)=C(N)C(C#N)(C#N)C(Cc3ccccc3)C2C1 (configuration not stated)	i	72.4	i	i	i	i
CC1(C)CC(=O)C2=C(C1)NCN(Cc1ccccc1)C2	i	i	45.8	i	i	i
Cc1ccc(S(=O)(=O)NC(C(=O)Oc2ccc3c(C(F)(F)F)cc(=O)oc3c2)c2ccccc2)cc1 (configuration not stated)	nt	nt	nt	nt	i	57.3
O=C1c2cccc3c(N4CCCCC4)ccc(c23)C(=O)N1c1ccc(Cl)cn1	i	121[fluorescence artefact?]	i	i	nt	nt
CCCCOC(=O)CSc1nc(N)c(C#N)c(-c2ccc(OCC)cc2)c1C#N	78[fluorescence artefact?]	i	i	i	i	i
Oc1ccc2ccccc2c1CN(Cc1c(O)ccc2ccccc12)C1CCCCC1	i	nt	nt	nt	nt	nt
O=C1c2cccc3c(N4CCCCC4)ccc(c23)C(=O)N1c1ccccn1	nt	126[fluorescence artefact?]	i	i	i	i
CC(C)N1CC=C2C(C#N)=C(N)C(C#N)(C#N)[C@H](c3ccoc3)[C@H]2C1	nt	107.1[fluorescence artefact?]	i	i	i	i
N#CC1=C(N)NC(SCC(=O)O)=C(C#N)C12CCCC2	i	i	i	i	i	i
[N-]=[N+]=NC[C@@H]1O[C@H](n2cnc3c(N)ncnc32)[C@@H]2O[C@@H]21	i	nt	nt	nt	nt	nt
NC(N)=Nc1ccc(-c2ccc(N=C(N)N)cc2)cc1	i	nt	nt	nt	nt	nt
COCc1cc(C)nc(N2CCN(Cc3ccccc3)CC2)c1C#N	i	i	i	i	i	52
CC(C)OCCCn1c(=N)c(C(N)=S)cc2c(=O)n3ccccc3nc21	i	65.7	i	i	i	i
Cc1cc(=O)[nH]c2cc3oc4ccccc4c3cc12	i	nt	nt	nt	nt	nt
S=C(S)NCCN1CCNCC1	i	nt	nt	nt	nt	nt
Oc1c(Cl)cc(C(c2cc(Cl)c(O)c(Cl)c2)C(c2cc(Cl)c(O)c(Cl)c2)c2cc(Cl)c(O)c(Cl)c2)cc1Cl	i	nt	nt	nt	nt	nt
Nc1c(N2CCOCC2)cc(Cl)c2nonc12	i	i	i	i	i	i
Cc1ccc2c(c1)SC1=NC(c3ccccc3)(C(F)(F)F)NC(=O)N12 (configuration not stated)	i	i	i	i	nt	nt
C/C(N[O-])=C(\C)[N+]([O-])=[Fe].CC(=N\[O-])/C(C)=N/[O-].[NH2-].c1c[nH+]c[n-]1	72	nt	nt	nt	nt	nt
O=C(O)c1ccc(CNCc2ccccc2)cc1	i	nt	nt	nt	nt	nt
CCOC(=O)c1ccc(NC(=O)CN2C(=O)C(CC)SC(CC)C2=O)cc1 (configuration not stated)	nt	nt	nt	nt	i	i
Cc1cccc(CN(CC(=O)N/N=C/c2cccs2)S(=O)(=O)c2ccc(Cl)cc2)c1	nt	i	i	i	nt	nt
Brc1ccc2[nH]c3c(N4CCc5ccccc5C4)ncnc3c2c1	i	i	i	i	i	75
SMILES	Smad3 FoxH1 inh	Rev-RRE block	sEH activator	sEH inh	Mac1 fbg enh	CD11b adhes inh
Cc1cccn2c(=O)c3cc(C(=O)Nc4ccc(N(C)C)cc4)n(C)c3nc12	62.5[fluorescence artefact?]	nt	nt	nt	nt	nt
CCOc1cc(C2C(C#N)=C(N)OC(C)=C2C(C)=O)c(Br)c(Br)c1OC(C)C (configuration not stated)	i	i	i	i	nt	nt
CSc1ncnc2c1ncn2CC(=O)[C@@H]1CC[C@@H]2[C@H]3CCC4=CC(=O)CC[C@@]4(C)[C@@H]3CC[C@]21C	i	nt	nt	nt	nt	nt
CCCCCCCn1ccc(=N)cc1	i	i	i	i	i	83
COc1cc(C)c(Cl)cc1S(=O)(=O)NCc1ccncc1	i	i	i	i	i	84
C[C@@]1(CCOCc2ccccc2)NC(=O)NC1=O	i	nt	nt	nt	nt	nt
O=C(O)c1ccccc1-c1ccc(/C=c2\sc3nc4cc(Br)cnc4n3c2=O)o1	nt	99[fluorescence artefact?]	i	i	i	i
CCOc1cc(C2C(C#N)=C(N)SC(N)=C2C#N)ccc1OCCN1CCOCC1	i	75	i	i	nt	nt
N#CC1=C(N)Oc2cc(O)ccc2C1c1ccccc1 (configuration not stated)	i	nt	nt	nt	i	i
COc1cc2cc(CN(Cc3nnnn3Cc3ccco3)C3CCCCC3)c(=O)[nH]c2cc1OC	i	45	i	i	i	i
CCOc1ccc(C2C(C#N)=C(N)SC(N)=C2C#N)c(OCC)c1	nt	i	i	i	i	i
Oc1c(Br)cc(Br)cc1CN(Cc1cc(Br)cc(Br)c1O)C1CCCCC1	i	nt	nt	nt	nt	nt
Cc1ccc(-n2c(C)cc(/C=c3/sc4nc5ccccc5n4c3=O)c2C)cc1	i	i	i	i	i	i
CCOC(=O)/C(=N\Nc1ccc(Cl)cc1)Sc1nnc(-c2ccc(OC)cc2)n1C	nt	nt	nt	nt	i	i
N=c1c(C(=O)NCc2ccc(F)cc2)cc2c(=O)n3ccccc3nc2n1Cc1cccnc1	i	36.9	i	i	i	i
O=C(NC1CCCC1)c1sc(=S)n2c1[nH]c(=O)c1ccccc12	i	i	i	i	i	94.9
COc1ccccc1C1CN(c2ccc(F)cc2F)N=C1c1cccs1 (configuration not stated)	i	i	38	i	i	i
NC(Cc1ccccc1)(C(=O)O)C(=O)O	i	nt	nt	nt	nt	nt
CC(=O)[C@H](C(=N)C#N)C(=O)Nc1ccccc1	i	nt	nt	nt	nt	nt
Cc1nc2ncnn2c(N2CCN(c3cccc(C(F)(F)F)c3)CC2)c1C	i	i	nt	nt	i	i
COc1cc(-c2nnc(SCc3cc(=O)oc4cc(O)c(O)cc34)o2)cc(OC)c1OC	nt	i	i	i	i	i
O=C(O)[C@@H](O)[C@@H](O)[C@@H](O)[C@@H](O)c1nc2ccccc2s1	i	nt	nt	nt	nt	nt
CCc1ccc(-c2nc(CN3CCC(C(=O)NCCN(CC)c4ccccc4)CC3)c(C)o2)cc1	i	i	i	i	i	i
CC(NC(=O)NC12CC3CC(CC(C3)C1)C2)C1CCCO1 (configuration not stated)	i	i	i	90	nt	nt
Cc1ccccc1N1C(=O)c2cccc3c(N(C)CCO)ccc(c23)C1=O	i	125[fluorescence artefact?]	i	i	i	i
C/C(=N\S(=O)(=O)c1ccc(Cl)c(Cl)c1)OCC(C)(C)C	i	nt	nt	nt	nt	nt
COc1ccc(OCC(=O)N2CCN(C(=O)c3ccco3)CC2)cc1	i	i	41	i	i	i
